Hits are enriched below; roughly 4.1% of the tested compounds scored in any of these assays.
Dynein cargo inh – inhibitors of GR-EGFP nuclear translocation, primary screen, dynein cargo transport inhibitor project, imaging, high-content, 3617.4 mouse cells. test concentration mostly 20 µM; stimulated with dexamethasone, 1 µM; active compounds read low. z-score, hits read low. 220,000 tested, 0.47% active;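 active means plate z-score of nuclear minus cytoplasmic receptor signal below a set negative limit, without overly bright fluorescence or cell loss, cut at about -3.5 in these data, passing the limit was not always enough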;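 further: z-score of nuclear minus cytoplasmic ring GR-EGFP intensity difference per well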
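Schedule: 48 h induction, then 1 h compound, then 30 min agonist, 37 °C. Buffer or medium: tetracycline-free induction medium containing charcoal-stripped FBS. Reagent: 1.0 µM final dexamethasone stimulus. Evaluation: nuclear versus cytoplasmic GR-EGFP signal, averaged per well. Signal: high-content fluorescence imaging after fixation.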
ROMK mod – ROMK potassium channel modulators, primary screen, cell-based, thallium flux, MLSMR library; Tet-inducible ROMK, thallium flux fluorescence; actives lie on both sides; B-score at 10 µM; AID 1918, 2009; 130,000 tested, 2% active; ATP-sensitive inward rectifier potassium channel 1 (Homo sapiens), P48048;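 active means signal ratio slope over the read window, or its plate-corrected B-score, at least 3 SD from the plate mean, either direction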;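 further: B-score of the F/F0 ratio slope over 7 to 12 s after thallium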
Target sequence (P48048 whole entry, looked up): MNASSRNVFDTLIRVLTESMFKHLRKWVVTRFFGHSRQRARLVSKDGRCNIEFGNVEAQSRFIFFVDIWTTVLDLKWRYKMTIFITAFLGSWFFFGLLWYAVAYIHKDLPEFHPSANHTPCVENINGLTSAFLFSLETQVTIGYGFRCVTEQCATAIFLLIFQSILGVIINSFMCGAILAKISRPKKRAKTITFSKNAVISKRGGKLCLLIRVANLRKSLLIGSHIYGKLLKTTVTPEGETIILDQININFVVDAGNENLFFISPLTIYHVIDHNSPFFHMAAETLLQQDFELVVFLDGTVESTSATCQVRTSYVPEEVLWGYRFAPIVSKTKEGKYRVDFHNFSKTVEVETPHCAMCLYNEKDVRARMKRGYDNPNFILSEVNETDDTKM
Redox H2O2 prof – compounds producing H2O2 with reducing agent – biochemical, NIH compound library profiling, artefact control for MLSCN library redox annotation, primary screen; DTT-dependent redox cycling H2O2, phenol red/HRP absorbance; 100% = 100 µM peroxide control, 0% = buffer; AID 878, 2007; 200,000 tested, 0.03% active; activation, % at 10 µM;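 active means activation of at least 50% relative to the plate's high and low controls in the primary single-dose screen; inactive means activation below 50%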;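 further: compound incubated with DTT at 0.8 mM final as the reducing agent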
Autophagy mod – autophagy modulators in MEF cells, primary screen, imaging, high-content, MEF GFP-LC3; 190,000 tested, 0.98% active; AID 463193, 2010; MEF GFP-LC3 puncta imaging; test concentration mostly 10 µM; calls only at 10 µM (by protocol);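 active means percentage of spot-positive cells more than 3 SD above its plate mean, without a fluorescence outlier flag or 80% toxicity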;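 further: spot-positive cell cutoff set from DMSO-treated cells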
Cl transport mod – KCC2 cotransporter modulators, thallium flux, primary screen, cell-based, HEK293 KCC2, FluoZin-2 fluorescence, MLSMR | B-score of Tl+ flux slope (higher = more flux/activation; lower = inhibition) at 10 µM | KCC2 cells, thallium flux FluoZin-2 fluorescence | Solute carrier family 12 member 5 (Homo sapiens), Q9H2X9 | 190,000 tested, 2.2% active | AID 1456, 2008;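 active means thallium flux slope and its plate-corrected score both differing from the plate sample mean at a set confidence after two filtering rounds, in either direction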;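 further: slope of fluorescence scaled to starting intensity during 10 to 20 s after thallium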
Active calls of the source: *; i = inactive; . = no result shown; + = active, no number.

SMILES	Dynein cargo inh	ROMK mod	Redox H2O2 prof	Autophagy mod	Cl transport mod
CN1CC=C2C(C#N)=C(N)C(C#N)(C#N)[C@H](c3ccoc3)[C@H]2C1	8.1	-2.8*	0	+	0.39
CCOc1nc(NC(=O)NC(=O)c2ccccc2)nc(-c2ccccc2)n1	-0.31	.	0	+	0.78
O=C(CSc1nnc(CCc2nc3ccccc3[nH]2)n1-c1ccccc1)NCc1ccco1	-1.2	.	3	+	-0.071
COC(=O)CCS(=O)(=O)c1nc(-c2ccccc2)cc(C(F)(F)F)n1	-2.4	.	0	i	.
COC(=O)c1sc(N2C(=O)c3oc4ccccc4c(=O)c3C2c2cccs2)nc1C (stereo unspecified)	-0.089	.	4	+	0.4
Cc1ccc(S(=O)(=O)N/N=C/c2ccc(O)c(O)c2)cc1[N+](=O)[O-]	0.19	-0.4	-3	i	0.0083
COc1ccc(OC)c(Nc2nc3nonc3nc2N2CCCC(C)C2)c1 (stereo unspecified)	-0.35	1.2	0	+	-1.3
CC(C)Oc1ccccc1C1CC(=O)Nc2cc3c(cc21)OCCO3 (stereo unspecified)	-0.28	.	2	i	5.4
N#CC(c1cccc(Cl)c1)c1ccc2c(C(F)(F)F)cc(C(F)(F)F)nc2n1 (stereo unspecified)	0.53	3.2*	0	+	29*
Cc1ccc(CNC(=O)CSCc2ccccc2)cc1	-0.68	-0.081	0	+	-1.9
COc1cc(N2CCCC2)c(OC)cc1/C=C(/C#N)c1cccc(F)c1	-0.56	-2.4	1	+	-0.88
NNC(=O)Cn1c(-c2ccccc2)cc(=O)n2ncnc12	-0.32	0.78	.	.	1.5
COCCNc1ccc(N2C(=O)CCCC2=O)cc1[N+](=O)[O-]	-0.17	.	1	i	-0.43
CCC(c1nnc(SCC(=O)Nc2cccnc2Cl)n1-c1ccccc1)N(C)C (stereo unspecified)	0.58	0.56	0	i	1.1
CCOC(=O)c1sc2cc([N+](=O)[O-])cc(SCCO)c2c1N	-1.5	-0.097	0	+	-0.1
Cn1cnc([N+](=O)[O-])c1SCC(=O)NN	0.3	0.51	.	.	0.4
O=C1CCCC2=C1C(c1ccsc1)CC(=O)N2c1ccccc1F (stereo unspecified)	-0.51	-0.9	0	i	-1
OC(COCc1ccc(Cl)cc1)CN1CCc2ccccc2C1 (stereo unspecified)	-0.65	-1.5	0	i	1.8
Cc1ccc(/C=N/NC(=O)c2csc3c2CCCC3)cc1	0.14	2.1	-4	+	-0.53
CC(C)(C)C1CCC(=NNC(=O)CN(c2ccccc2)S(C)(=O)=O)CC1 (stereo unspecified)	0.2	.	0	i	0.93
CCCC(=O)Nc1sc2c(c1C#N)CCCC2	-0.74	-0.17	2	i	0.91
CC1CCCCN1CCNC(=O)Cn1nc(-c2ccccc2)ccc1=O (stereo unspecified)	-0.69	1.7	0	+	-0.019
C=CCOc1ccc(/C(O)=C2\C(=O)C(=O)N(CCN(C)C)C2c2cccs2)cc1 (stereo unspecified)	1.8	-0.18	1	+	-0.0011
Cc1ccc(-c2csc3nc4c5ccccc5c(NCCCN(C)C)nn4c(=O)c23)cc1	-6	-0.83	0	+	-0.29
CCOc1ccccc1N1CC(C(=O)Nc2ccccc2N2CCOCC2)CC1=O (stereo unspecified)	-0.29	.	2	i	0.9
SMILES	Dynein cargo inh	ROMK mod	Redox H2O2 prof	Autophagy mod	Cl transport mod
Cc1cccc(C2N=C(N)Nc3nc4ccccc4n32)c1 (stereo unspecified)	-0.014	.	.	.	0.17
CCC1CCCCN1CCCn1c(=S)[nH]c2ccccc2c1=O (stereo unspecified)	2.3	-0.12	0	i	9.2*
CCOc1cc(-c2cc(-c3ccc(C)cc3)nc(N)c2C#N)ccc1O	-0.6	0.33	0	+	.
COc1cccc(-c2nn(C)c3sc(C(=O)Nc4ccc5c(c4)OCCO5)cc23)c1	0.8	.	-2	+	-0.36
CCCCCOc1ccc(Br)cc1/C(C)=N/NC1=NCCN1	-1	.	0	+	-0.74
C=C(C)COc1ccc(-c2n[nH]c(C)c2-c2ccc(Br)cc2)c(O)c1	-1.1	.	-2	+	-0.45
N#Cc1c(-c2ccc(Cl)cc2)ccnc1N1CCOCC1	0.49	-0.33	0	i	-1.2
CCN1CCN(C(=O)C(=O)c2c(C)[nH]c3ccccc23)CC1	0.07	0.18	-2	i	-0.028
N=c1c2c(-c3ccccc3)c(-c3ccccc3)n(Cc3ccccc3)c2ncn1CCO	1.8	.	2	+	0.14
COc1ccccc1-n1cc([C@@H]2C[C@H]3CN(c4ccccc4)C(=O)[C@]34CCCN24)cn1	-0.52	-2.2	-1	i	-3
O=C(O)CC(NNC(=O)c1ccccc1)C(=O)Nc1ccc([N+](=O)[O-])cc1 (stereo unspecified)	-0.19	0.31	.	.	0.02
Cc1ccc(NC(=O)NCCCN2CCOCC2)cc1	-0.19	.	0	i	0.58
CCCn1cnc2c(cnn2-c2ccc(F)cc2)c1=O	-0.029	-0.38	-1	+	-0.21
Cc1c(NS(=O)(=O)c2cccc(C(=O)OCC(=O)N(C)C3CCCCC3)c2)c(=O)n(-c2ccccc2)n1C	0.68	0.095	-1	i	1.5
CCc1ccc2nc(NC(=O)c3cc(C)on3)sc2c1	0.25	.	2	i	42*
Cc1cccc(NC(=S)NNC(=O)c2cccc([N+](=O)[O-])c2)c1	0.21	-1.1	.	.	-0.035
Cc1[nH]c(=O)c(C#N)c2c1CCCC2	1.3	.	1	i	-0.034
CCOC(=O)COc1cc(N)c(Cl)cc1Cl	0.2	-0.12	0	i	.
CCOC(=O)c1ccccc1Nc1cn(C(C)=O)c2ccccc12	1.2	-0.96	2	+	0.025
Cc1nc(SCC(=O)NCc2ccco2)c2c(C)c(C)sc2n1	-0.2	.	3	i	-0.71
N=C1C(c2ccccc2)=C(O)CN1c1cccc(S(=O)(=O)Nc2cccc(C(F)(F)F)c2)c1	-0.15	-2.2	0	i	-0.45
O=C(CC1(O)C(=O)N(C/C=C/c2ccccc2)c2ccccc21)c1ccccn1 (stereo unspecified)	-0.54	.	-4	+	-0.51
O=C(O)c1ccc2c3c(cccc13)C(=O)N(c1ccccc1)C2=O	0.31	0.074	0	i	1
C/C(=N/NC(=O)CC1N=C(Cc2ccccc2)NNC1=O)c1cccnc1 (stereo unspecified)	1.2	0.2	-1	i	1
COCC1CCCN(Cc2nc(C(c3ccccc3)c3ccccc3)no2)C1 (stereo unspecified)	-0.24	0.63	0	+	1
S=c1[nH]nc(-c2ccccn2)n1/N=C/c1ccc(Br)s1	1.3	.	1	i	26*

Bioassay records as filed in PubChem.
